Experimental data of several laboratories.
Each line is one published result; the experiments were not run side by side.
BACE1: Beta-secretase 1 (BACE1, Homo sapiens, UniProt P56817)
Transmembrane protease serine 6: Transmembrane protease serine 6 (Homo sapiens, UniProt Q8IU80)
MTOR: Serine/threonine-protein kinase mTOR (MTOR, Homo sapiens, UniProt P42345)
AGTR1: Type-1 angiotensin II receptor (AGTR1, Homo sapiens, UniProt P30556)
NPY1R: Neuropeptide Y receptor type 1 (NPY1R, Homo sapiens, UniProt P25929)
AVPR2: Vasopressin V2 receptor (AVPR2, Homo sapiens, UniProt P30518)

SMILES | target | test | conditions | inhibition [%]
CC(C)C[C@H](NC(=O)[C@H](Cc1ccccc1)NC(=O)c1cnccn1)B(O)O | Neutrophil elastase (ELANE, Homo sapiens, UniProt P08246) | enzyme activity, inhibitor | 33 µM | 36.1
O=C(Nc1cccnn1)N1CCN([C@@H]2CCOc3cc(C(F)(F)F)ccc32)CC1 | BACE1 | enzyme activity, inhibitor | 20 µM | 3
C[C@@H]1CCCN1CCCCOc1ccc2occc(=O)c2c1 | Transmembrane protease serine 6 | enzyme activity, inhibitor, fluorescence | 10 µM | 10
Cn1cc(-c2cc(F)cc(N3CCn4c(cc5c4CCCC5)C3=O)c2CO)cc(Nc2ccc(N3CCN(C4COC4)CC3)cn2)c1=O | MTOR | enzyme activity, inhibitor | 0.1 µM | 2
CC(C)CC(CC(=O)NO)N=[N+]=[N-] (stereo not drawn) | Endoplasmic reticulum aminopeptidase 2 (ERAP2, Homo sapiens, UniProt Q6P179) | enzyme activity, inhibitor, fluorescence | 300 µM | 21
CN(CCN1CCC(OC(=O)Nc2ccccc2-c2ccccc2)CC1)C(=O)c1ccc(CN2CCC(C(N)=O)CC2)cc1 | AGTR1 | ligand displacement, radioligand | 1 µM | 3
CCN(CC)CCCC[C@H](NC(=O)[C@H](CC(C)C)NC(=O)[C@H](C)NC(=O)[C@H](Cc1ccccc1)NC(=O)c1ccc(C(C)(C)C)cc1)C(=O)N[C@@H](CO)C(=O)OC | NPY1R | ligand displacement, radioligand | 10 µM | -20
C[C@H](C(=O)N[C@H]1COc2ccccc2[C@@H]1S(C)(=O)=O)c1ccc(F)cc1 | AVPR2 | cell-free assay | 10 µM | 3
CC(C)N1CCC[C@H]1CNC(=O)c1cn(C2CCCC2)c(=O)c2c1c1ccccc1n2C | NPY1R | ligand displacement, radioligand | 10 µM | 5
Cn1cc(-c2cccc(N3CCc4c(sc5c4CC(C)(C)C5)C3=O)c2CO)cc(Nc2ccncn2)c1=O | Protein kinase C delta type (PRKCD, Homo sapiens, UniProt Q05655) | enzyme activity, inhibitor | 1 µM | 1
COCc1c(-c2cc3cc(C)cc(OC)c3s2)c2c(N)ncnn2c1CN1CCNC(=O)C1 | AGTR1 | ligand displacement, radioligand | 10 µM | 9
CN1CCN(CCCOc2ccc3occc(=O)c3c2)CC1 | Transmembrane protease serine 6 | enzyme activity, inhibitor, fluorescence | 10 µM | 5
COc1ccc(S(=O)(=O)N2CCCCC2)cc1C | NPY1R | ligand displacement, radioligand | 10 µM | < 30
OC[C@@]12C[C@@H]1[C@@H](n1cnc3c(NC(C4CCCC4)C4CCCC4)nc(Cl)cc31)[C@H](O)[C@@H]2O | Adenosine receptor A3 (ADORA3, Homo sapiens, UniProt P0DMS8) | ligand displacement, radioligand | 10 µM | 35
Cc1ncc(C)n2nc(/C=C/c3nc(N4CCCC4)cc(N4CCOCC4)n3)nc12 | BACE1 | enzyme activity, inhibitor | 10 µM | 4
CC(C)Cn1cnc2c(N)nc3ccccc3c21 | NPY1R | ligand displacement, radioligand | 10 µM | 13
c1ccc(C(NCCNC(c2ccccc2)c2ccccc2)c2ccccc2)cc1 | AVPR2 | cell-free assay | 10 µM | 29
C#Cc1n[nH]c2c(-c3cn(C(C)c4ccccn4)c(=O)[nH]c3=O)cc(F)cc12 (stereo not drawn) | MTOR | enzyme activity, inhibitor | 1 µM | -1.6
